Reference: article PMC9075995 (RSC Advances, 2019)
Converted amounts (≈) assume the structure as drawn. Like-named read-outs stand apart in the source and are kept apart here.

Legend:
[1] = test system: NALM-6 (leukemia lymphoblastic); details: read-out: Cell culture IC50; NALM-6, referential compounds; cited from earlier work
[2] = test system: HL-60 (leukemia promyelocytic); details: read-out: Cell culture IC50; HL-60, referential compounds; cited from earlier work
[3] = test system: WM-115 (human melanoma); details: read-out: Cell culture IC50; WM-115, referential compounds; cited from earlier work
[4] = test system: P. aeruginosa ATCC 25619; experiment: MIC and MBC by broth microdilution, subculture on agar; type: cell-based; details: Pseudomonas aeruginosa, ATCC25619
In short: (§1)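 EUCAST broth microdilution used Mueller-Hinton broth for bacteria and phenol-red-free RPMI-1640 for Candida. Test compound ran at a final 31.2–1000 μg ml−1, from 80 mg ml−1 DMSO stocks, with DMSO ≤1.25%. […] For MBC/MFC, 10 μl from the MIC, 2× and 4× MIC wells was plated on agar for 24 h at 37 °C. Done in duplicate, 2 sets.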

[5] = test system: S. aureus ATCC 29213; experiment: as above; type: cell-based, Staphylococcus aureus; details: for MBC/MFC: S. aureus ATCC 29213, second line per compound, subculture on agar 24 h, 37 °C; for MIC: Staphylococcus aureus, ATCC29213
In short: as §1

[6] = test system: NALM-6 (leukemia lymphoblastic); experiment: Anticancer activity, MTT assay; type: cell-based, human; details: for IC50: Homo sapiens, NALM-6, 48 h, read-out: Cell culture IC50; for anticancer activity in words: NALM-6
In short: (§2)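 Human leukaemia (HL-60, NALM-6) or melanoma (WM-115) cells were exposed to the test compound for 46 h, then given MTT for a further 2 h. Fresh DMSO stocks were diluted in complete medium, with DMSO ≤0.2%. Untreated cells served as control. IC50 was taken from concentration–response curves, as mean ± SD of 4 experiments.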

[7] = test system: S. epidermidis ATCC 12228; experiment: MIC and MBC by broth microdilution, subculture on agar; type: cell-based, Staphylococcus epidermidis; details: for MIC: Staphylococcus epidermidis, ATCC12228
In short: as §1

[8] = test system: P. vulgaris ATCC 8427; experiment: as above; type: cell-based, Proteus vulgaris; details: for MBC/MFC: P. vulgaris ATCC 8427, second line per compound, subculture on agar 24 h, 37 °C; for MIC: Proteus vulgaris, ATCC8427
In short: as §1

[9] = test system: HL-60 (leukemia promyelocytic); experiment: Anticancer activity, MTT assay; type: cell-based, human; details: for IC50: Homo sapiens, HL-60, 48 h, read-out: Cell culture IC50; for anticancer activity in words: HL-60
In short: as §2

[10] = test system: WM-115 (human melanoma); experiment: Anticancer activity, MTT assay; type: cell-based; details: for IC50: Homo sapiens, WM-115, 48 h, read-out: Cell culture IC50
In short: as §2

[11] = test system: Supercoiled plasmid pUC57 DNA; experiment: Cleavage of pUC57 DNA, agarose gel electrophoresis; type: biochemical; details: 37 °C, 24 h, pH 7.2, gel electrophoresis
In short: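 Supercoiled pUC57 plasmid (4634 bp) in 10 mM Tris–HCl/50 mM NaCl, pH 7.2, was incubated with the test compound (50, 100, 200, 300, 400 μM) at 37 °C for 24 h. Samples ran on 1% agarose at 75 V in TAE, were stained with Midori green and imaged under UV. Band intensities gave the fraction of each DNA form. Control was DNA with matching DMSO in buffer. Done in triplicate.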

[12] = test system: C. albicans ATCC 10231; experiment: MIC and MFC by broth microdilution, subculture on agar; type: cell-based, Candida albicans; details: for MBC/MFC: C. albicans ATCC 10231, second line per compound, subculture on agar 24 h, 37 °C; for MIC: Candida albicans, ATCC10231
In short: as §1

[13] = test system: E. faecalis ATCC 29212; experiment: MIC and MBC by broth microdilution, subculture on agar; type: cell-based, Enterococcus faecalis; details: for MBC/MFC: second line per compound, subculture on agar 24 h, 37 °C; for MIC: Enterococcus faecalis, ATCC29212
In short: as §1

[14] = test system: human foreskin fibroblasts HFF-1 (ATCC-SCRC-1041); experiment: Cytotoxicity on normal fibroblasts, MTT reduction assay; type: cell-based; details: for metabolic activity higher than untreated control cells: HFF-1, low concentrations 3.9–31.2 μM
In short: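 HFF-1 fibroblasts were seeded at 1 × 10^5/well in DMEM with 15% FCS and pen/strep and grown 48 h (37 °C, 5% CO2). They were exposed 24 h to the test compound (25 mM DMSO stocks; final 3.9–500 μM). Cells were washed and given MTT (1.5 mg ml−1) for 2 h. Formazan was dissolved overnight in 20% SDS in DMF/water and read at 550 nm. Viability is relative to 2% DMSO control; IC50 came from trend-line equations. Two experiments, duplicates each.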

| Molecule | MIC [4] | MBC/MFC [5] | MIC [5] | IC50 [6] | MIC [7] | MBC/MFC [8] | MIC [8] | IC50 [9] | IC50 [10] | effect on supercoiled plasmid DNA (cleavage of Form I) [11] | MBC/MFC [12] | MIC [12] | MBC/MFC ([13]; E. faecalis ATCC 29212) | MIC [13] | further results |
| --- | --- | --- | --- | --- | --- | --- | --- | --- | --- | --- | --- | --- | --- | --- | --- |
| N.N.O=C([O-])C1(C(=O)[O-])CCC1.[Pt+2] [Carboplatin] |  |  |  |  |  |  |  |  |  |  |  |  |  |  | IC50 [1]: 0.7 ± 0.2 µM; IC50 [2]: 4.3 ± 1.3 µM; IC50 [3]: 422 ± 50.2 µM |
| N.N.[Cl][Pt][Cl] [Cisplatin] |  |  |  |  |  |  |  |  |  |  |  |  |  |  | IC50 [1]: 0.7 ± 0.3 µM; IC50 [2]: 0.8 ± 0.1 µM; IC50 [3]: 18.2 ± 4.3 µM |
| Cc1cc(C)n(C(N)=S)n1 [Compound 1a, 1-[amino(thioxo)methyl]-3,5-dimethyl-1H-pyrazole] | > 1000 µg/mL | >1000 µg/mL | > 1000 µg/mL | 569 ± 21.9 µM | > 1000 µg/mL | >1000 µg/mL | > 1000 µg/mL | 584 ± 84.3 µM | > 1000 µM | did not affect the DNA | >1000 µg/mL | > 1000 µg/mL | >1000 µg/mL | > 1000 µg/mL |  |
| CCc1cc(CC)n(C(N)=S)n1 [Compound 1b, 1-[amino(thioxo)methyl]-3,5-diethyl-1H-pyrazole] | > 1000 µg/mL | >1000 µg/mL | 1000 µg/mL (≈ 5.46 mM) | 469 ± 44.4 µM | > 1000 µg/mL | 1000 µg/mL (≈ 5.46 mM) | 1000 µg/mL (≈ 5.46 mM) | 506 ± 47.1 µM | 481 ± 39.4 µM | did not affect the DNA | 1000 µg/mL (≈ 5.46 mM) | 1000 µg/mL (≈ 5.46 mM) | >1000 µg/mL | > 1000 µg/mL |  |
| NC(=S)n1nc(-c2ccccc2)cc1O [Compound 1c, 1-[amino(thioxo)methyl]-5-hydroxy-3-phenyl-1H-pyrazole] | > 1000 µg/mL | >1000 µg/mL | 1000 µg/mL (≈ 4.56 mM) | 152 ± 26.7 µM | 62.5 µg/mL (≈ 0.285 mM) | >1000 µg/mL | > 1000 µg/mL | 618 ± 32 µM | 752 ± 118 µM |  | >1000 µg/mL | > 1000 µg/mL | >1000 µg/mL | 500 µg/mL (≈ 2.28 mM) |  |
| Cc1cc(O)n(C(N)=S)n1 [Compound 1d, 1-[amino(thioxo)methyl]-5-hydroxy-3-methyl-1H-pyrazole] | > 1000 µg/mL | >1000 µg/mL | 1000 µg/mL (≈ 6.36 mM) | 615 ± 60.9 µM | 250 µg/mL (≈ 1.59 mM) | >1000 µg/mL | > 1000 µg/mL | 779 ± 125 µM | 90.9 ± 10.2 µM | did not affect the DNA | >1000 µg/mL | > 1000 µg/mL | >1000 µg/mL | 250 µg/mL (≈ 1.59 mM) |  |
| Cc1cc(C)n(C(N)=S)n1.Cc1ccc(C(C)C)cc1.[Cl][Ru][Cl] [Compound 2a] |  | 125 µg/mL |  |  |  | >1000 µg/mL |  |  |  | no influence |  |  | 125 µg/mL |  | metabolic activity higher than untreated control cells [14]: 39–45% |
| Cc1ccc(C(C)C)cc1.Cc1ccc(C(C)C)cc1.[Cl][Ru][Cl].[Cl][Ru][Cl] [Dimer, dichloro(p-cymene)ruthenium(II)dimer, reference compound] |  | >1000 µg/mL |  |  |  | >1000 µg/mL |  |  |  | no effect | >1000 µg/mL |  | >1000 µg/mL |  | anticancer activity in words [6]: inactive; anticancer activity in words [9]: inactive; anticancer activity in words ([10]; WM-115): inactive |
| [(η^6-p-cymene)Ru(1-[amino(thioxo)methyl]-3,5-diethyl-1H-pyrazole)Cl2 [Compound 2b] |  | 125 µg/mL |  |  |  | >1000 µg/mL |  |  |  | cleavage the DNA Form I into Form II and Form III |  |  | 62.5 µg/mL |  | metabolic activity higher than untreated control cells [14]: 39–45% |
| [(η^6-p-cymene)Ru(1-[amino(thioxo)methyl]-5-hydroxy-3-methyl-1H-pyrazole) Cl2 [Compound 2d] |  | 500 µg/mL |  |  |  | 1000 µg/mL |  |  |  | cleavage the DNA Form I into Form II and Form III | >1000 µg/mL |  | 1000 µg/mL |  | anticancer activity in words [6]: inactive; viability of HFF-1 cells ([14]; HFF-1, 24 h, over tested range 3.9–500 μM): ≥ 80%; anticancer activity in words [9]: inactive; activity stronger than cisplatin (fold, from IC50 values) ([10]; WM-115): above 2 fold |
| [(η^6-p-cymene)Ru(1-[amino(thioxo)methyl]-5-hydroxy-3-phenyl-1H-pyrazole)Cl2 [Compound 2c] |  | 62.5 µg/mL |  |  |  | >1000 µg/mL |  |  |  | no influence | >1000 µg/mL |  | <31.2 µg/mL |  | activity (MIC) stronger than ligand 1c ([7]; S. epidermidis ATCC 12228): more than 2 fold; activity (MIC) stronger than ligand 1c ([13]; E. faecalis ATCC 29212): > 16 fold |
